Measured values as given in ChEMBL document CHEMBL4689842, “EUbOPEN Chemogenomics Library wave 1” (2021).

System: U2OS
Assay: Multiplex assay against U2OS
Type: toxicity, cell-based
Conditions: human
Procedure, shortened: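 Compound was added to live cells that had been stained at seeding with Hoechst33342, BioTracker Green Microtubule Cytoskeleton Dye, MitoTracker Red and Annexin V Alexa Fluor 680, and imaging followed on a CQ1 microscope at 37°C and 5% CO2. CellPathfinder machine-learning gating divided cells into Hoechst high-intensity objects or normal cells, normal cells into healthy, pyknosed or fragmented nuclei, and pyknosed cells into mitotic or apoptotic. Tubulin, mitochondrial-mass and membrane-permeability phenotypes are per cents of healthy-nucleus cells.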

[1] = 12 h, 1 µM, compound concentration 1 uM, replicate 1
[2] = 12 h, 1 µM, compound concentration 1 uM, replicate 2
[3] = 12 h, 10 µM, compound concentration 10 uM, replicate 1
[4] = 12 h, 10 µM, compound concentration 10 uM, replicate 2
[5] = 24 h, 1 µM, compound concentration 1 uM, replicate 1
[6] = 24 h, 1 µM, compound concentration 1 uM, replicate 2
[7] = 24 h, 10 µM, compound concentration 10 uM, replicate 1
[8] = 24 h, 10 µM, compound concentration 10 uM, replicate 2

Compound: CN(C)C/C=C/C(=O)Nc1cc2c(Nc3ccc(F)c(Cl)c3)ncnc2cc1O[C@H]1CCOC1.O=C(O)/C=C\C(=O)O.O=C(O)/C=C\C(=O)O [AFATINIB DIMALEATE]
- Population Apoptotic (%) [1]: 56%
- Population Fragmented Nuclei (%) [1]: 4%
- Population Healthy Nuclei (%) [1]: 85%
- Population Hoechst High Intensity Objects (%) [1]: 3%
- Population Membrane Permeable-Phenotype (%) [1]: 20%
- Population Mitochondria Different-Phenotype (%) [1]: 8%
- Population Mitotic Cells (%) [1]: 43%
- Population Normal (%) [1]: 96%
- Population Pyknosed Nuclei (%) [1]: 10%
- Population Tubulin-Different-Phenotype (%) [1]: 18%
- Population Apoptotic (%) [2]: 37%
- Population Fragmented Nuclei (%) [2]: 7%
- Population Healthy Nuclei (%) [2]: 86%
- Population Hoechst High Intensity Objects (%) [2]: 11%
- Population Membrane Permeable-Phenotype (%) [2]: 14%
- Population Mitochondria Different-Phenotype (%) [2]: 18%
- Population Mitotic Cells (%) [2]: 62%
- Population Normal (%) [2]: 88%
- Population Pyknosed Nuclei (%) [2]: 6%
- Population Tubulin-Different-Phenotype (%) [2]: 24%
- Population Apoptotic (%) [3]: 62%
- Population Healthy Nuclei (%) [3]: 56%
- Population Hoechst High Intensity Objects (%) [3]: 2%
- Population Membrane Permeable-Phenotype (%) [3]: 25%
- Population Mitochondria Different-Phenotype (%) [3]: 37%
- Population Mitotic Cells (%) [3]: 37%
- Population Normal (%) [3]: 97%
- Population Pyknosed Nuclei (%) [3]: 26%
- Population Tubulin-Different-Phenotype (%) [3]: 89%
- Population Apoptotic (%) [4]: 68%
- Population Fragmented Nuclei (%) [4]: 16%
- Population Healthy Nuclei (%) [4]: 47%
- Population Hoechst High Intensity Objects (%) [4]: 13%
- Population Membrane Permeable-Phenotype (%) [4]: 18%
- Population Mitochondria Different-Phenotype (%) [4]: 62%
- Population Mitotic Cells (%) [4]: 31%
- Population Normal (%) [4]: 86%
- Population Pyknosed Nuclei (%) [4]: 35%
- Population Tubulin-Different-Phenotype (%) [4]: 86%
- Population Apoptotic (%) [5]: 72%
- Population Fragmented Nuclei (%) [5]: 6%
- Population Healthy Nuclei (%) [5]: 85%
- Population Hoechst High Intensity Objects (%) [5]: 1%
- Population Membrane Permeable-Phenotype (%) [5]: 16%
- Population Mitochondria Different-Phenotype (%) [5]: 10%
- Population Mitotic Cells (%) [5]: 27%
- Population Normal (%) [5]: 98%
- Population Pyknosed Nuclei (%) [5]: 8%
- Population Tubulin-Different-Phenotype (%) [5]: 20%
- Population Apoptotic (%) [6]: 75%
- Population Fragmented Nuclei (%) [6]: 7%
- Population Healthy Nuclei (%) [6]: 87%
- Population Hoechst High Intensity Objects (%) [6]: 10%
- Population Membrane Permeable-Phenotype (%) [6]: 15%
- Population Mitochondria Different-Phenotype (%) [6]: 21%
- Population Mitotic Cells (%) [6]: 25%
- Population Normal (%) [6]: 89%
- Population Pyknosed Nuclei (%) [6]: 5%
- Population Tubulin-Different-Phenotype (%) [6]: 24%
- Population Apoptotic (%) [7]: 81%
- Population Fragmented Nuclei (%) [7]: 10%
- Population Healthy Nuclei (%) [7]: 65%
- Population Membrane Permeable-Phenotype (%) [7]: 26%
- Population Mitochondria Different-Phenotype (%) [7]: 66%
- Population Mitotic Cells (%) [7]: 18%
- Population Pyknosed Nuclei (%) [7]: 24%
- Population Tubulin-Different-Phenotype (%) [7]: 49%
- Population Apoptotic (%) [8]: 93%
- Population Fragmented Nuclei (%) [8]: 22%
- Population Healthy Nuclei (%) [8]: 41%
- Population Hoechst High Intensity Objects (%) [8]: 8%
- Population Membrane Permeable-Phenotype (%) [8]: 29%
- Population Mitochondria Different-Phenotype (%) [8]: 72%
- Population Mitotic Cells (%) [8]: 6%
- Population Normal (%) [8]: 91%
- Population Pyknosed Nuclei (%) [8]: 36%
- Population Tubulin-Different-Phenotype (%) [8]: 47%

Compound: CC(C)(C)c1cnc(CSc2cnc(NC(=O)C3CCNCC3)s2)o1 [BMS-387032]
- Population Apoptotic (%) [1]: 26%
- Population Fragmented Nuclei (%) [1]: 13%
- Population Healthy Nuclei (%) [1]: 69%
- Population Hoechst High Intensity Objects (%) [1]: 4%
- Population Membrane Permeable-Phenotype (%) [1]: 15%
- Population Mitochondria Different-Phenotype (%) [1]: 17%
- Population Mitotic Cells (%) [1]: 73%
- Population Normal (%) [1]: 95%
- Population Pyknosed Nuclei (%) [1]: 16%
- Population Tubulin-Different-Phenotype (%) [1]: 39%
- Total Cell Count [1]: 140
- Population Apoptotic (%) [2]: 14%
- Population Fragmented Nuclei (%) [2]: 11%
- Population Healthy Nuclei (%) [2]: 80%
- Population Hoechst High Intensity Objects (%) [2]: 15%
- Population Membrane Permeable-Phenotype (%) [2]: 21%
- Population Mitochondria Different-Phenotype (%) [2]: 31%
- Population Mitotic Cells (%) [2]: 85%
- Population Normal (%) [2]: 84%
- Population Pyknosed Nuclei (%) [2]: 7%
- Population Tubulin-Different-Phenotype (%) [2]: 37%
- Total Cell Count [2]: 143
- Population Apoptotic (%) [3]: 40%
- Population Fragmented Nuclei (%) [3]: 18%
- Population Healthy Nuclei (%) [3]: 61%
- Population Hoechst High Intensity Objects (%) [3]: 3%
- Population Membrane Permeable-Phenotype (%) [3]: 22%
- Population Mitochondria Different-Phenotype (%) [3]: 26%
- Population Mitotic Cells (%) [3]: 60%
- Population Normal (%) [3]: 96%
- Population Pyknosed Nuclei (%) [3]: 19%
- Population Tubulin-Different-Phenotype (%) [3]: 31%
- Total Cell Count [3]: 144
- Population Apoptotic (%) [4]: 18%
- Population Fragmented Nuclei (%) [4]: 19%
- Population Healthy Nuclei (%) [4]: 63%
- Population Hoechst High Intensity Objects (%) [4]: 13%
- Population Membrane Permeable-Phenotype (%) [4]: 10%
- Population Mitochondria Different-Phenotype (%) [4]: 47%
- Population Mitotic Cells (%) [4]: 81%
- Population Normal (%) [4]: 86%
- Population Pyknosed Nuclei (%) [4]: 17%
- Population Tubulin-Different-Phenotype (%) [4]: 25%
- Total Cell Count [4]: 109
- Population Apoptotic (%) [5]: 82%
- Population Fragmented Nuclei (%) [5]: 13%
- Population Healthy Nuclei (%) [5]: 75%
- Population Hoechst High Intensity Objects (%) [5]: 5%
- Population Membrane Permeable-Phenotype (%) [5]: 23%
- Population Mitochondria Different-Phenotype (%) [5]: 34%
- Population Mitotic Cells (%) [5]: 17%
- Population Normal (%) [5]: 94%
- Population Pyknosed Nuclei (%) [5]: 10%
- Population Tubulin-Different-Phenotype (%) [5]: 38%
- Total Cell Count [5]: 200
- Population Apoptotic (%) [6]: 55%
- Population Fragmented Nuclei (%) [6]: 11%
- Population Healthy Nuclei (%) [6]: 80%
- Population Hoechst High Intensity Objects (%) [6]: 8%
- Population Membrane Permeable-Phenotype (%) [6]: 22%
- Population Mitochondria Different-Phenotype (%) [6]: 36%
- Population Mitotic Cells (%) [6]: 44%
- Population Normal (%) [6]: 91%
- Population Pyknosed Nuclei (%) [6]: 8%
- Population Tubulin-Different-Phenotype (%) [6]: 36%
- Total Cell Count [6]: 166
- Population Apoptotic (%) [7]: 64%
- Population Fragmented Nuclei (%) [7]: 22%
- Population Healthy Nuclei (%) [7]: 45%
- Population Hoechst High Intensity Objects (%) [7]: 9%
- Population Membrane Permeable-Phenotype (%) [7]: 29%
- Population Mitochondria Different-Phenotype (%) [7]: 43%
- Population Mitotic Cells (%) [7]: 35%
- Population Normal (%) [7]: 90%
- Population Pyknosed Nuclei (%) [7]: 32%
- Population Tubulin-Different-Phenotype (%) [7]: 41%
- Total Cell Count [7]: 174
- Population Apoptotic (%) [8]: 78%
- Population Fragmented Nuclei (%) [8]: 12%
- Population Healthy Nuclei (%) [8]: 52%
- Population Hoechst High Intensity Objects (%) [8]: 17%
- Population Membrane Permeable-Phenotype (%) [8]: 24%
- Population Mitochondria Different-Phenotype (%) [8]: 41%
- Population Mitotic Cells (%) [8]: 21%
- Population Normal (%) [8]: 82%
- Population Pyknosed Nuclei (%) [8]: 34%
- Population Tubulin-Different-Phenotype (%) [8]: 27%
- Total Cell Count [8]: 118
